Here are results for 1 compound from ChEMBL document CHEMBL5338714, “Design, synthesis and biological evaluation of biphenyl-benzamides as potent FtsZ inhibitors” (Eur J Med Chem, 2022).

The subject of data set [1] is Staphylococcus aureus. Nature of the data set: Antibacterial activity against ampicillin/kanamycin-resistant Staphylococcus aureus 6917 assessed as bacterial growth inhibition incubated for 18 hrs by CLSI based broth microdilution method. The format is functional. The essentials:
(§1)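 Broth microdilution to CLSI guidelines. Log-phase bacteria grown in Mueller Hinton broth, diluted, then exposed to 2-fold serial dilutions of compound (128 to 0.25 µg/mL or 2 to 0.004 µg/mL). Incubated aerobically 18 h at 37 °C. Growth read as OD600. MIC = lowest concentration giving ≥90% growth inhibition. Three independent assays.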
Background: Broth dilution looks for growth in wells or tubes with falling amounts of substance.

Data set [2] in a line: Metabolic stability in mouse liver microsomes assessed as compound remaining preincubated for 5 mins followed by NADPH addition measured after 15 mins by LC/MS analysis. The format is ADME, Microsome. The following applies: time 20 min, read-out: Stability. The essentials:
(§2)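 Liver microsomes (final protein 0.75 mg/mL) with compound in 100 mM phosphate buffer pH 7.4, preincubated 5 min at 37 °C. Reaction started with NADPH regeneration system, stopped at 5, 15, 30 and 45 min with acetonitrile containing internal standard. Percent remaining measured by LC/MS, with ketanserin as reference; variation given as RSD of area ratio.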
For orientation: Microsomes from liver hold many membrane-bound enzymes, among them those of drug oxidation.

Data set [3] is described as follows: Half life in ICR mouse at 5 mg/kg, po measured for 0.25 to 24 hrs by LC-MS/MS analysis. The format is ADME, organism-based. The following applies: in vivo, time 0.25-24 hrs. Put shortly:
(§3)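 Male ICR mice dosed orally with a solution of 5% DMSO, 4% ethanol, 5% Cremophor EL and 86% water. Blood collected at 15, 30 min, 1, 2, 4, 6, 8 and 24 h; plasma stored at -20 °C. Plasma levels measured by LC-MS/MS; parameters by non-compartmental analysis, with bioavailability relative to the 1 mg/kg iv dose.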

Data set [4] is described as follows: Half life in ICR mouse at 1 mg/kg, iv measured for 0.08 to 24 hrs by LC-MS/MS analysis. The note with it: in vivo, time 0.08-24 hrs. The class given is ADME, organism-based. Put shortly:
(§4)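 Male ICR mice, single intravenous dose formulated in 5% DMSO, 4% ethanol, 5% Cremophor EL, 86% water. Blood sampled at 5, 15, 30 min, 1, 2, 4, 8 and 24 h; plasma stored at -20 °C. Compound quantified by LC-MS/MS, with parameters from non-compartmental analysis.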

The nature of data set [5]: Tmax in ICR mouse at 1 mg/kg, iv measured for 0.08 to 24 hrs by LC-MS/MS analysis. The note with it: in vivo, time 0.08-24 hrs. The format is ADME, organism-based. The essentials: as §4
The test system of data set [6] is Staphylococcus aureus. Nature of the data set: Antibacterial activity against Staphylococcus aureus ATCC25923 assessed as bacterial growth inhibition incubated for 18 hrs by CLSI based broth microdilution method. The format is functional. Put shortly: (§5)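 CLSI broth microdilution. Log-phase bacteria in Mueller Hinton broth added to 2-fold serial dilutions spanning 128 to 0.25 or 2 to 0.004 µg/mL. Incubated aerobically for 18 h at 37 °C, then OD600 read. MIC is the lowest concentration giving ≥90% growth inhibition; three independent assays.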

Data set [7] in a line: Metabolic stability in human liver microsomes assessed as compound remaining preincubated for 5 mins followed by NADPH addition measured immediately by LC/MS analysis. The format is ADME, Microsome. The following applies: read-out: Stability. Put shortly: as §2
A short description of data set [8]: Metabolic stability in rat liver microsomes assessed as intrinsic clearance preincubated for 5 mins followed by NADPH addition measured upto 45 mins by LC/MS analysis. The format is ADME, Microsome. The note with it: time < 50 min, read-out: CLH. The essentials:
(§6)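 Liver microsomes at 0.75 mg/mL final protein, with test article and NADPH regeneration system (6 mM) in 100 mM phosphate buffer, pH 7.4. Preincubated 5 min at 37 °C, then started with NADPH. Quenched with acetonitrile containing internal standard at 5, 15, 30 and 45 min, centrifuged, and percent remaining measured by LC/MS. Ketanserin served as reference.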

The subject of the next data set is Bacillus subtilis. The data set can be described thus: Antibacterial activity against Bacillus subtilis MG27 assessed as bacterial growth inhibition incubated for 18 hrs by CLSI based broth microdilution method. The format is functional. The essentials: as §5
The nature of data set [9]: Metabolic stability in human liver microsomes assessed as half life preincubated for 5 mins followed by NADPH addition measured upto 45 mins by LC/MS analysis. The format is ADME, Microsome. The following applies: time < 50 min. Put shortly: as §6
The nature of data set [10]: Clearance in ICR mouse at 1 mg/kg, iv measured for 0.08 to 24 hrs by LC-MS/MS analysis. The class given is ADME, organism-based. The following applies: in vivo, time 0.08-24 hrs. The essentials: as §4
Data set [11] can be described thus: Bioavailability in ICR mouse at 5 mg/kg, po measured for 0.25 to 24 hrs by LC-MS/MS analysis. The format is ADME, organism-based. The note with it: in vivo, time 0.25-24 hrs. Put shortly:
as §3

Data set [12] can be described thus: Metabolic stability in human liver microsomes assessed as intrinsic clearance preincubated for 5 mins followed by NADPH addition measured upto 45 mins by LC/MS analysis. The class given is ADME, Microsome. The following applies: time < 50 min, read-out: CLH. The essentials:
as §6

A short description of data set [13]: AUC (0 to infinity) in ICR mouse at 1 mg/kg, iv measured for 0.08 to 24 hrs by LC-MS/MS analysis. The class given is ADME, organism-based. More on the design: dose 1 mg/kg, time upper 24 hrs, time lower 0.08 hrs, route iv. The note with it: in vivo. Put shortly:
as §4

The target in data set [14] is T1, Cell division protein FtsZ (Staphylococcus aureus) (UniProt P0A031).
T1 sequence (whole entry): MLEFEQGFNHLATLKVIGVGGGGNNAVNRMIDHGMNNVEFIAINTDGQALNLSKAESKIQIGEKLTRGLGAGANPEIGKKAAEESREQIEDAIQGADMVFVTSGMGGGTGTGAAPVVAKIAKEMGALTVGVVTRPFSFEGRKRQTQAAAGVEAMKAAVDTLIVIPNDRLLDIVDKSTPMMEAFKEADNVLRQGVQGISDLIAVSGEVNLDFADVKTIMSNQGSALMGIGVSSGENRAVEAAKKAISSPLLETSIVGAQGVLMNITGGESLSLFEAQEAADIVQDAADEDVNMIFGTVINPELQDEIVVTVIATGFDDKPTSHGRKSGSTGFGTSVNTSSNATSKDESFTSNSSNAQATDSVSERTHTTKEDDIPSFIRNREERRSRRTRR
The data set can be described thus: Inhibition of recombinant Staphylococcus aureus FtsZ assessed as FtsZ polymerization at 10 ug/ml preincubated for 10 mins followed by GTP addition measured after 20 mins by TEM analysis. The following applies: dose 10.0 µg/ml, time 30.0 min. Put shortly: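 Recombinant S. aureus FtsZ (12 µM) preincubated 10 min at room temperature with compound in DMSO, in 50 mM Hepes-KOH pH 6.8. KCl 50 mM, MgCl2 5 mM and GTP 1 mM then added, 20 min at 37 °C. Samples placed on glow-discharged carbon grids, stained with 1% phosphotungstic acid, imaged by TEM.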

Data set [15] is described as follows: Metabolic stability in rat liver microsomes assessed as compound remaining preincubated for 5 mins followed by NADPH addition measured immediately by LC/MS analysis. The following applies: read-out: Stability. The format is ADME, Microsome.
The nature of data set [16]: Cmax in ICR mouse at 1 mg/kg, iv measured for 0.08 to 24 hrs by LC-MS/MS analysis. The format is ADME, organism-based. More on the design: time upper 24 hrs, dose 1 mg/kg, time lower 0.08 hrs, route iv. The note with it: in vivo. The essentials:
as §4

Data set [17] is described as follows: Metabolic stability in human liver microsomes assessed as compound remaining preincubated for 5 mins followed by NADPH addition measured after 15 mins by LC/MS analysis. The class given is ADME, Microsome. The note with it: time 20 min, read-out: Stability. Put shortly: as §2
Data set [18] in a line: Metabolic stability in rat liver microsomes assessed as compound remaining preincubated for 5 mins followed by NADPH addition measured after 30 mins by LC/MS analysis. The format is ADME, Microsome. The following applies: time 35 min, read-out: Stability. Put shortly:
as §2

Another data set relates to Klebsiella pneumoniae. Nature of the data set: Antibacterial activity against Klebsiella pneumoniae 14578 assessed as bacterial growth inhibition incubated for 18 hrs by CLSI based broth microdilution method. The format is functional. The essentials: as §1
A short description of data set [19]: Metabolic stability in human liver microsomes assessed as compound remaining preincubated for 5 mins followed by NADPH addition measured after 30 mins by LC/MS analysis. The class given is ADME, Microsome. The note with it: time 35 min, read-out: Stability. Put shortly: as §2

Structures are written as SMILES. In brackets after ≈: the same amount, converted by molar mass. Activity calls are given as the source filed them. No cut-off for these calls is given here.

Take `Cc1cc(Cl)ccc1-c1cccc(COc2ccc(F)c(C(N)=O)c2F)c1`: the minimal inhibitory concentration (MIC) (commonly the lowest concentration found to suppress growth) in the data set on Staphylococcus aureus [1] is 0.125 µg/mL (≈ 0.322 µM); in the data set with Staphylococcus aureus [6], 0.125 µg/mL (≈ 0.322 µM); with Bacillus subtilis, 0.031 µg/mL (≈ 0.0799 µM); in the data set with Klebsiella pneumoniae, over 128 µg/mL. In addition, the remaining at 0.25 h stood at 11.9% in data set [2] and 86.2% in data set [17]. Also, the half-life (in general, the time in which the quantity being followed falls by half) in data set [3] is 2.26 h; in data set [9], 1.87 h. The compound further returned a t1/2 in data set [4] of 0.28 h. In addition, the Tmax – broadly, the time at which the peak concentration occurs – in data set [5] was found to be 4.98 min. The remaining at 0 min in data set [7] and in [15] was 100% throughout. Besides, the CLint scaled in data set [8] worked out at 183 mL/min/kg; in data set [12], 15.5 mL/min/kg. The same compound had a CL in [10] of 94.713 mL/min/kg. The bioavailability (commonly the share of a dose that reaches the circulation, judged against a reference dose that is usually intravenous) in data set [11] was 61.2%. Also, in [13], the AUC(0-inf) (usually the area under the concentration-time curve extrapolated to infinity) is 179 ng·h/mL. Moreover, in data set [14], the inhibition result is “Active”. For the same compound, the Cmax – broadly, the highest concentration seen after dosing – in [16] came out at 480 ng/mL. Further, the remaining at 0.5 h in [18] amounted to 19.1%; in data set [19], 83.4%.
